In ChEMBL document CHEMBL3124924, “Bifunctional ethyl 2-amino-4-methylthiazole-5-carboxylate derivatives: synthesis and in vitro biological evaluation as antimicrobial and anticancer agents” (2014):
Converted amounts (≈) assume the structure as drawn. The source made the active and inactive calls. No cut-off for these calls is given here.

What was measured:
[1] = system: CCRF-CEM; experiment: Cytotoxicity against human CCRF-CEM cells assessed as growth inhibition at 10 uM after 48 hrs by SRB assay; format: functional; settings: read-out: GI
Method in brief: (§1)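 NCI-60 one-dose primary screen run by the NCI Drug Evaluation Branch across the full 60-line panel. Single high-dose treatment with 48 h continuous drug exposure. Cell growth estimated by sulforhodamine B protein staining. Results given as percent growth of treated cells and expressed as percentage growth inhibition.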

[2] = system: Escherichia coli; experiment: Antibacterial activity against Escherichia coli ATCC 25922 assessed as growth inhibition after 48 hrs by two-fold serial dilution assay; format: functional; settings: ATCC 25922, 48 h
Method in brief: (§2)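 Twofold serial broth dilution run on compounds giving inhibition zones of 13 mm or more. Organisms pre-grown in suitable broth at 37 °C, 24 h for bacteria and 48 h for fungi. Dilution series 200, 100, 50, 25, 12.5, 6.25. Each 5 mL tube inoculated with 0.1 mL and incubated 37 °C for 48 h. Tubes scored for presence or absence of growth.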

[3] = system: A498; experiment: Cytotoxicity against human A498 cells assessed as growth inhibition at 10 uM after 48 hrs by SRB assay; format: functional; settings: A498, 48 h, read-out: GI; method in brief: as §1
[4] = system: Escherichia coli; experiment: Bactericidal activity against Escherichia coli ATCC 25922 after 18 hrs; format: functional; settings: ATCC 25922, 18 h
Method in brief: (§3)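 Continuation of the broth-dilution MIC test. A loopful from each tube without visible growth spread on a quarter of a Mueller-Hinton agar plate and incubated 18 h. Lowest concentration giving no growth on subculture taken as the MBC.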

[5] = system: Pseudomonas aeruginosa; experiment: Bactericidal activity against Pseudomonas aeruginosa ATCC 27853 after 18 hrs; format: functional; settings: ATCC 27853, 18 h; method in brief: as §3
[6] = Cytotoxicity against human Hs578T cells assessed as growth inhibition at 10 uM after 48 hrs by SRB assay; format: functional; settings: Hs-578T, read-out: GI; method in brief: as §1
[7] = system: IGROV-1; experiment: Cytotoxicity against human IGROV1 cells assessed as growth inhibition at 10 uM after 48 hrs by SRB assay; format: functional; settings: IGROV-1, 48 h, read-out: GI; method in brief: as §1
[8] = system: Pseudomonas aeruginosa; experiment: Antibacterial activity against Pseudomonas aeruginosa ATCC 27853 assessed as growth inhibition at 1 mg/mL after 24 hrs by agar-cup diffusion method; format: functional; settings: ATCC 27853, 24 h, read-out: DIZ
Method in brief: (§4)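 Agar-cup diffusion: 1 mL of 6 h broth culture seeded per 100 mL molten sterile agar at 45 °C and poured into plates. 8 mm cups cut, each filled with 0.1 mL of 1 mg/mL test solution. Incubated 37 °C for 24 h, 48 h for C. albicans. DMSO control per organism. Inhibition zone diameter in mm, mean of three measurements.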

[9] = system: Bacillus spizizenii; experiment: Antibacterial activity against Bacillus subtilis ATCC 6633 assessed as growth inhibition after 48 hrs by two-fold serial dilution assay; format: functional; settings: ATCC 6633, 48 h; method in brief: as §2
[10] = system: HOP-92; experiment: Cytotoxicity against human HOP92 cells assessed as growth inhibition at 10 uM after 48 hrs by SRB assay; format: functional; settings: HOP-92, 48 h, read-out: GI; method in brief: as §1
[11] = system: NCI-H322M; experiment: Cytotoxicity against human NCI-H322M cells assessed as growth inhibition at 10 uM after 48 hrs by SRB assay; format: functional; settings: read-out: GI; method in brief: as §1
[12] = system: LOX IMVI; experiment: Cytotoxicity against human LOXIMVI cells assessed as growth inhibition at 10 uM after 48 hrs by SRB assay; format: functional; settings: read-out: GI; method in brief: as §1
[13] = system: Pseudomonas aeruginosa; experiment: Antibacterial activity against Pseudomonas aeruginosa ATCC 27853 assessed as growth inhibition after 48 hrs by two-fold serial dilution assay; format: functional; settings: ATCC 27853, 48 h; method in brief: as §2
[14] = Cytotoxicity against human UO31 cells assessed as growth inhibition at 10 uM after 48 hrs by SRB assay; format: functional; settings: UO-31, 48 h, read-out: GI; method in brief: as §1
[15] = system: PC-3; experiment: Cytotoxicity against human PC3 cells assessed as growth inhibition at 10 uM after 48 hrs by SRB assay; format: functional; settings: PC-3, 48 h, read-out: GI; method in brief: as §1
[16] = system: Staphylococcus aureus; experiment: Antibacterial activity against Staphylococcus aureus ATCC 6538 assessed as growth inhibition at 1 mg/mL after 24 hrs by agar-cup diffusion method; format: functional; settings: ATCC 6538, 24 h, read-out: DIZ; method in brief: as §4
[17] = system: RPMI-8226; experiment: Cytotoxicity against human RPMI8226 cells assessed as growth inhibition at 10 uM after 48 hrs by SRB assay; format: functional; settings: RPMI-8226, 48 h, read-out: GI; method in brief: as §1
[18] = system: T47D; experiment: Cytotoxicity against human T47D cells assessed as growth inhibition at 10 uM after 48 hrs by SRB assay; format: functional; settings: read-out: GI; method in brief: as §1
[19] = system: SF-268; experiment: Cytotoxicity against human SF268 cells assessed as growth inhibition at 10 uM after 48 hrs by SRB assay; format: functional; settings: SF-268, 48 h, read-out: GI; method in brief: as §1
[20] = system: Bacillus spizizenii; experiment: Antibacterial activity against Bacillus subtilis ATCC 6633 assessed as growth inhibition at 1 mg/mL after 24 hrs by agar-cup diffusion method; format: functional; settings: ATCC 6633, 24 h, read-out: DIZ; method in brief: as §4
[21] = system: MCF7; experiment: Cytotoxicity against human MCF7 cells assessed as growth inhibition at 10 uM after 48 hrs by SRB assay; format: functional; settings: MCF7, 48 h, read-out: GI; method in brief: as §1
[22] = system: Staphylococcus aureus; experiment: Antibacterial activity against Staphylococcus aureus ATCC 6538 assessed as growth inhibition after 48 hrs by two-fold serial dilution assay; format: functional; settings: ATCC 6538, 48 h; method in brief: as §2
[23] = system: HCT-15; experiment: Cytotoxicity against human HCT15 cells assessed as growth inhibition at 10 uM after 48 hrs by SRB assay; format: functional; settings: HCT-15, 48 h, read-out: GI; method in brief: as §1
[24] = system: Staphylococcus aureus; experiment: Bactericidal activity against Staphylococcus aureus ATCC 6538 after 18 hrs; format: functional; settings: ATCC 6538, 18 h; method in brief: as §3
[25] = system: Candida albicans; experiment: Antifungal activity against Candida albicans ATCC 10231 assessed as growth inhibition at 1 mg/mL after 48 hrs by agar-cup diffusion method; format: functional; settings: ATCC 10231, 48 h, read-out: DIZ; method in brief: as §4
[26] = system: SR; experiment: Cytotoxicity against human SR cells assessed as growth inhibition at 10 uM after 48 hrs by SRB assay; format: functional; settings: read-out: GI; method in brief: as §1
[27] = system: K562; experiment: Cytotoxicity against human K562 cells assessed as growth inhibition at 10 uM after 48 hrs by SRB assay; format: functional; settings: K562, 48 h, read-out: GI; method in brief: as §1
[28] = system: U-251; experiment: Cytotoxicity against human U251 cells assessed as growth inhibition at 10 uM after 48 hrs by SRB assay; format: functional; settings: U-251, 48 h, read-out: GI; method in brief: as §1
[29] = system: HCC 2998; experiment: Cytotoxicity against human HCC2998 cells assessed as growth inhibition at 10 uM after 48 hrs by SRB assay; format: functional; settings: HCC 2998, 48 h, read-out: GI; method in brief: as §1
[30] = Cytotoxicity against human NCI-ADR-RES cells assessed as growth inhibition at 10 uM after 48 hrs by SRB assay; format: functional; settings: read-out: GI; method in brief: as §1
[31] = system: UACC-62; experiment: Cytotoxicity against human UACC62 cells assessed as growth inhibition at 10 uM after 48 hrs by SRB assay; format: functional; settings: UACC-62, 48 h, read-out: GI; method in brief: as §1
[32] = system: MOLT-4; experiment: Cytotoxicity against human MOLT4 cells assessed as growth inhibition at 10 uM after 48 hrs by SRB assay; format: functional; settings: MOLT-4, 48 h, read-out: GI; method in brief: as §1
[33] = system: Aspergillus niger; experiment: Antifungal activity against Aspergillus niger assessed as growth inhibition at 1 mg/mL after 24 hrs by agar-cup diffusion method; format: functional, organism-based; method in brief: as §4

SMILES	inhibition of growth at 10 µM [1] [%]	MIC [2] [µg/mL]	inhibition of growth at 10 µM [3] [%]	MBC [4] [µg/mL]	MBC [5] [µg/mL]	inhibition of growth at 10 µM [6] [%]	inhibition of growth at 10 µM [7] [%]	zone of inhibition at 1000 µg/mL [8] [mm]	MIC [9] [µg/mL]	inhibition of growth at 10 µM [10] [%]	inhibition of growth at 10 µM [11] [%]	inhibition of growth at 10 µM [12] [%]	MIC [13] [µg/mL]	inhibition of growth at 10 µM [14] [%]	inhibition of growth at 10 µM [15] [%]	zone of inhibition at 1000 µg/mL [16] [mm]	inhibition of growth at 10 µM [17] [%]	inhibition of growth at 10 µM [18] [%]	inhibition of growth at 10 µM [19] [%]	zone of inhibition at 1000 µg/mL [20] [mm]	further results
Cc1nc(NC(=O)NC2CCCCC2)sc1C(=O)NN	< 10	50 (≈ 168 µM)	< 10	100 (≈ 336 µM)	200 (≈ 673 µM)	< 10	28	> 13	100 (≈ 336 µM)	82.8	< 10	7.54	100 (≈ 336 µM)	16	< 10	> 13	< 10	< 10	< 10	> 13	inhibition of growth at 10 µM [21]: < 10%; MIC [22]: 25 µg/mL (≈ 84.1 µM); inhibition of growth at 10 µM [23]: 9.55%; MBC [24]: 50 µg/mL (≈ 168 µM); zone of inhibition at 1000 µg/mL [25]: > 13 mm; inhibition of growth at 10 µM [26]: < 10%; inhibition of growth at 10 µM [27]: < 10%; inhibition of growth at 10 µM [28]: 2.59%; inhibition of growth at 10 µM [29]: < 10%; inhibition of growth at 10 µM [30]: 3.01%; inhibition of growth at 10 µM [31]: 10.2%; inhibition of growth at 10 µM [32]: < 10%; growth inhibition (GI) [33]: inactive
Cc1nc(NC(=S)Nc2ccc(F)cc2)sc1C(=O)NN	< 10	12.5 (≈ 38.4 µM)	< 10	12.5 (≈ 38.4 µM)	50 (≈ 154 µM)	2.23	6.51	> 13	12.5 (≈ 38.4 µM)	33.7	15.1	6.73	50 (≈ 154 µM)	11	2.36	> 13	< 10	2.52	< 10	> 13	inhibition of growth at 10 µM [21]: < 10%; MIC [22]: 6.25 µg/mL (≈ 19.2 µM); inhibition of growth at 10 µM [23]: < 10%; MBC [24]: 6.25 µg/mL (≈ 19.2 µM); zone of inhibition at 1000 µg/mL [25]: > 13 mm; inhibition of growth at 10 µM [26]: < 10%; inhibition of growth at 10 µM [27]: < 10%; inhibition of growth at 10 µM [28]: 5.41%; inhibition of growth at 10 µM [29]: 10.5%; inhibition of growth at 10 µM [30]: 10%; inhibition of growth at 10 µM [31]: 10.8%; inhibition of growth at 10 µM [32]: < 10%; growth inhibition (GI) [33]: inactive
CCOC(=O)c1sc(NC(=O)c2cc(OC)c(OC)c(OC)c2)nc1C	11.7	12.5 (≈ 32.9 µM)	11.4	12.5 (≈ 32.9 µM)	100 (≈ 263 µM)	11.2	< 10	> 13	25 (≈ 65.7 µM)	53.1	< 10	3.7	50 (≈ 131 µM)	24.3	35	> 13	17	< 10	3.75	> 13	inhibition of growth at 10 µM [21]: 12.5%; MIC [22]: 6.25 µg/mL (≈ 16.4 µM); inhibition of growth at 10 µM [23]: 5.3%; MBC [24]: 6.25 µg/mL (≈ 16.4 µM); zone of inhibition at 1000 µg/mL [25]: > 13 mm; inhibition of growth at 10 µM [26]: 21%; inhibition of growth at 10 µM [27]: 49%; inhibition of growth at 10 µM [28]: < 10%; inhibition of growth at 10 µM [29]: 42.7%; inhibition of growth at 10 µM [30]: 4.66%; inhibition of growth at 10 µM [31]: 11.5%; inhibition of growth at 10 µM [32]: 12.4%; growth inhibition (GI) [33]: inactive
